According to ChEMBL document CHEMBL4330056, “Synthesis and Cytotoxic and Antiviral Profiling of Pyrrolo- and Furo-Fused 7-Deazapurine Ribonucleosides” (J Med Chem, 2018):
pEC50, pIC50: −log10 of the molar value. Activity calls are given as the source filed them. No cut-off for these calls is given here.

Legend:
K562 = experiment: Antiproliferative activity against human K562 cells after 3 days by MTS assay; format: functional, cell-based; details: K562, 72 h
[1] = Antiproliferative activity against human CEM-DNR-bulk cells after 3 days by MTS assay; details: 72 h
[2] = Cytotoxicity against human Hep2 cells assessed as reduction in cell viability after 3 days by CellTiter-Glo assay; format: cell-based; details: HEp-2 cells
HL-60 = experiment: Antiproliferative activity against human HL60 cells after 72 hrs by XTT assay; format: functional, cell-based; details: HL-60, 72 h
BJ = experiment: Antiproliferative activity against human BJ cells after 3 days by MTS assay; details: 72 h
HepG2 = experiment: Antiproliferative activity against human HepG2 cells after 72 hrs by XTT assay; format: functional, cell-based; details: HepG2, 72 h
[3] = Antiproliferative activity against human K562-TAX cells after 3 days by MTS assay; format: functional, cell-based; details: 72 h
Human alphaherpesvirus 1 = experiment: Antiviral activity against human herpesvirus 1 HF infected in African green monkey Vero cells assessed as inhibited virus-induced cytopathic effect incubated for 3 days by XTT assay; format: functional, organism-based
MRC5 = experiment: Antiproliferative activity against human MRC5 cells after 3 days by MTS assay; details: MRC5, 72 h
A549 = experiment: Antiproliferative activity against human A549 cells after 3 days by MTS assay; format: functional, cell-based; details: A549, 72 h
U2OS = experiment: Antiproliferative activity against human U2OS cells after 3 days by MTS assay; format: functional, cell-based; details: 72 h
HeLa S3 = experiment: Antiproliferative activity against human HeLaS3 cells after 72 hrs by XTT assay; format: functional, cell-based; details: HeLa S3, 72 h
Adenosine kinase [4] = target: T1, Adenosine kinase (Homo sapiens, UniProt P55263); experiment: Inhibition of recombinant human ADK using [3H]-adenosine as substrate after 20 mins by TLC scanner-based analysis relative to control
T1 sequence (P55263 whole entry): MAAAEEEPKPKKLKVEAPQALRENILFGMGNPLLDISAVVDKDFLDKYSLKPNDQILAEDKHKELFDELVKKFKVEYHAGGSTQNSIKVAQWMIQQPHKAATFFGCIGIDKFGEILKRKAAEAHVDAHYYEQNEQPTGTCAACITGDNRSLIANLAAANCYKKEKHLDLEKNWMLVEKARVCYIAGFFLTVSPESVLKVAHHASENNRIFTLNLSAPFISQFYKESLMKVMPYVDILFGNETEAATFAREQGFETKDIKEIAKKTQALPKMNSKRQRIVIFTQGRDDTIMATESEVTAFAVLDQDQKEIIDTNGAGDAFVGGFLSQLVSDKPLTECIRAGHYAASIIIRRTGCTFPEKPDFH
In short: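 ADK inhibition: 50 μM adenosine substrate with 10 μM test compound and 97 ng enzyme, 20 min at 37 °C.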

Human orthopneumovirus = experiment: Antiviral activity against Human respiratory syncytial virus A2 infected in Hep2 cells assessed as reduction in virus-induced cytopathic effect incubated for 4 days by CellTiter-Glo viability reagent based assay; format: functional, organism-based
HCT-116 [5] = experiment: Antiproliferative activity against p53 gene knocked out human HCT116 cells after 3 days by MTS assay; format: functional, cell-based; details: HCT-116, 72 h
Hepatitis C virus [6] = experiment: Antiviral activity against Hepatitis C virus genotype 1b infected in human Huh-luc replicon cells after 3 days by luciferase assay; format: functional, organism-based, Hepacivirus hominis; details: subtype 1b, 72 h
HCT-116 [7] = experiment: Antiproliferative activity against human HCT116 cells after 3 days by MTS assay; format: functional, cell-based; details: HCT-116, 72 h
CCRF-CEM [8] = experiment: Antiproliferative activity against human CCRF-CEM cells after 3 days by MTS assay; format: functional, cell-based; details: 72 h
Coxsackievirus B3 = experiment: Antiviral activity against Human coxsackie B3 Nancy infected in human HeLa cells assessed as inhibited virus-induced cytopathic effect incubated for 2 days by XTT assay; format: functional, organism-based
Influenza A virus = experiment: Antiviral activity against Influenza A virus (A/Mexico/4108/2009(H1N1)) infected in MDCK cells assessed as inhibited virus-induced cytopathic effect incubated for 2 days by XTT assay; format: functional, organism-based
Adenosine kinase [9] = target: T1, Adenosine kinase; experiment: Substrate activity at recombinant human ADK assessed as compound phosphorylation at 50 uM after 20 mins in presence of [3H]-adenosine by UPLC; format: ADME
dengue virus type 2 = experiment: Antiviral activity against Dengue virus 2 Thailand/16681/84 infected in African green monkey Vero cells assessed as inhibition of virus replication incubated for 3 days by fluorescence microscopy; format: functional, organism-based
Hepatitis C virus [10] = experiment: Antiviral activity against Hepatitis C virus genotype 2a infected in human Huh-luc replicon cells after 3 days by luciferase assay; format: functional, organism-based, Hepacivirus hominis; details: subtype 2a, 72 h
CCRF-CEM [11] = experiment: Induction of cell cycle arrest in human CCRF-CEM cells assessed as accumulation at G0/G1 phase at IC50 concentration after 24 hrs by propidium iodide-staining based flow cytometry (reference value: 39.70%); format: functional
CCRF-CEM [12] = experiment: Induction of cell cycle arrest in human CCRF-CEM cells assessed as accumulation at subG1 phase at IC50 concentration after 24 hrs by propidium iodide-staining based flow cytometry (reference value: 3.45%); format: functional
CCRF-CEM [13] = experiment: Induction of cell cycle arrest in human CCRF-CEM cells assessed as accumulation at subG1 phase at 5 times IC50 concentration after 24 hrs by propidium iodide-staining based flow cytometry (reference value: 3.45%); format: functional
CCRF-CEM [14] = experiment: Inhibition of mitosis in human CCRF-CEM cells assessed Ser10 H3 phosphorylation positive cells at 5 times IC50 concentration after 24 hrs by flow cytometry relative to total cell population (reference value: 1.36%); format: functional; set-up: scale not given: the % may be the effect or the level left
CCRF-CEM [15] = experiment: Induction of cell cycle arrest in human CCRF-CEM cells assessed as accumulation at G0/G1 phase at 5 times IC50 concentration after 24 hrs by propidium iodide-staining based flow cytometry (reference value: 39.70%); format: functional
CCRF-CEM [16] = experiment: Inhibition of DNA synthesis in human CCRF-CEM cells assessed as DNA synthesis level at 5 times IC50 concentration after 24 hrs by BrdU incorporation assay (reference value: 43.39%); format: functional; set-up: scale not given: the % may be the effect or the level left
CCRF-CEM [17] = experiment: Inhibition of DNA synthesis in human CCRF-CEM cells assessed as DNA synthesis level at IC50 concentration after 24 hrs by BrdU incorporation assay (reference value: 43.39%); format: functional; set-up: scale not given: the % may be the effect or the level left
CCRF-CEM [18] = experiment: Induction of cell cycle arrest in human CCRF-CEM cells assessed as accumulation at S phase at IC50 concentration after 24 hrs by propidium iodide-staining based flow cytometry (reference value: 41.08%); format: functional
CCRF-CEM [19] = experiment: Induction of cell cycle arrest in human CCRF-CEM cells assessed as accumulation at G2/M phase at 5 times IC50 concentration after 24 hrs by propidium iodide-staining based flow cytometry (reference value: 19.22%); format: functional
CCRF-CEM [20] = experiment: Inhibition of mitosis in human CCRF-CEM cells assessed Ser10 H3 phosphorylation positive cells at IC50 concentration after 24 hrs by flow cytometry relative to total cell population (reference value: 1.36%); format: functional; set-up: scale not given: the % may be the effect or the level left
CCRF-CEM [21] = experiment: Inhibition of RNA synthesis in human CCRF-CEM cells assessed as RNA synthesis level at 5 times IC50 concentration after 24 hrs by BrU incorporation assay (reference value: 49.89%); format: functional; set-up: scale not given: the % may be the effect or the level left
CCRF-CEM [22] = experiment: Inhibition of RNA synthesis in human CCRF-CEM cells assessed as RNA synthesis level at IC50 concentration after 24 hrs by BrU incorporation assay (reference value: 49.89%); format: functional; set-up: scale not given: the % may be the effect or the level left
CCRF-CEM [23] = experiment: Induction of cell cycle arrest in human CCRF-CEM cells assessed as accumulation at G2/M phase at IC50 concentration after 24 hrs by propidium iodide-staining based flow cytometry (reference value: 19.22%); format: functional
CCRF-CEM [24] = experiment: Induction of cell cycle arrest in human CCRF-CEM cells assessed as accumulation at S phase at 5 times IC50 concentration after 24 hrs by propidium iodide-staining based flow cytometry (reference value: 41.08%); format: functional

Compound | pIC50 (K562) | pIC50 [1] | CC50 at 72 h [2] [µM] | pIC50 (HL-60) | pIC50 (BJ) | pIC50 (HepG2) | pIC50 [3] | Activity (Human alphaherpesvirus 1) | pIC50 (MRC5) | pIC50 (A549) | pIC50 (U2OS) | pIC50 (HeLa S3) | pIC50 (Adenosine kinase [4]) | Activity (Human orthopneumovirus) | pIC50 (HCT-116 [5]) | pEC50 (Hepatitis C virus [6]) | pIC50 (HCT-116 [7]) | pIC50 (CCRF-CEM [8]) | Activity (Coxsackievirus B3) | Activity (Influenza A virus) | also measured
Cc1ncnc2c1c1ccn(C)c1n2[C@@H]1O[C@H](CO)[C@@H](O)[C@H]1O | < 4.30 | < 4.30 | > 44.4 | < 4.30 | < 4.30 | < 4.30 | < 4.30 | inactive | < 4.30 | < 4.30 | < 4.30 | < 4.30 | < 5.00 | inactive | < 4.30 | < 4.35 | < 4.30 | < 4.30 | inactive | inactive | Activity (Adenosine kinase [9]): 0%; Activity (dengue virus type 2): inactive; pEC50 (Hepatitis C virus [10]): < 4.35
OC[C@H]1O[C@@H](n2c3ccoc3c3c(-c4ccco4)ncnc32)[C@H](O)[C@@H]1O | 5.15 | < 4.30 | > 44.4 | 5.59 | < 4.30 | < 4.30 | 5.15 | inactive | < 4.30 | < 4.30 | 5.38 | < 4.30 | 5.40 | inactive | < 4.30 | 6.77 | < 4.30 | 6.35 | inactive | inactive | Activity (Adenosine kinase [9]): 34%; Activity (dengue virus type 2): inactive; pEC50 (Hepatitis C virus [10]): < 4.35
Cn1ccc2c1c1c(Cl)ncnc1n2[C@@H]1O[C@H](CO)[C@@H](O)[C@H]1O | 6.74 | 4.30 | > 44.4 | 7.22 | 5.92 | 6.80 | 4.30 | inactive | 4.30 | 5.52 | 6.21 | 6.24 | < 5.00 | inactive | 6.82 | 6.43 | 6.77 | 7.22 | inactive | inactive | Activity (Adenosine kinase [9]): 77%; Activity (dengue virus type 2): inactive; pEC50 (Hepatitis C virus [10]): 7.22
Nc1ncnc2c1c(-c1cccs1)cn2[C@@H]1O[C@H](CO)[C@@H](O)[C@H]1O | – | 7.22 | – | – | < 4.30 | – | 7.40 | – | < 4.30 | 4.88 | 6.29 | 7.70 | – | – | 7.70 | – | 7.70 | – | – | – | Activity (CCRF-CEM [11]): 20.49%; Activity (CCRF-CEM [12]): 29.83%; Activity (CCRF-CEM [13]): 58.53%; Activity (CCRF-CEM [14]): 0.94%; Activity (CCRF-CEM [15]): 32.31%; Activity (CCRF-CEM [16]): 10.76%; Activity (CCRF-CEM [17]): 3.59%; Activity (CCRF-CEM [18]): 62.28%; Activity (CCRF-CEM [19]): 28.98%; Activity (CCRF-CEM [20]): 2.09%; Activity (CCRF-CEM [21]): 57.09%; Activity (CCRF-CEM [22]): 0.91%; Activity (CCRF-CEM [23]): 17.23%; Activity (CCRF-CEM [24]): 38.71%
Cn1ccc2c3c(-c4ccoc4)ncnc3n([C@@H]3O[C@H](CO)[C@@H](O)[C@H]3O)c21 | < 4.30 | < 4.30 | > 44.4 | < 4.30 | < 4.30 | < 4.30 | < 4.30 | inactive | < 4.30 | < 4.30 | < 4.30 | < 4.30 | < 5.00 | inactive | < 4.30 | 4.78 | < 4.30 | < 4.30 | inactive | inactive | Activity (Adenosine kinase [9]): 0%; Activity (dengue virus type 2): inactive; pEC50 (Hepatitis C virus [10]): < 4.35
